Hits are enriched below; roughly 1.5% of the tested compounds scored in any of these assays.
APJ ag = agonists of human apelin receptor APJ, primary screen, CHO-K1 cells, PathHunter beta-arrestin, luminescence; P35414; 0% DMSO wells, 100% apelin; activation, % at 20 µM; 0.11% of 330,000 active;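 active means activation more than six SD over the plate average, tested at 20 µM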
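Assay system – PathHunter CHO-K1 APJ (AGTRL-1) beta-arrestin reporter cells · Compound – one dose, 20 µM compound, 1% DMSO · Timing – compound 90 min 25 °C, reagent 1 h · Measured by – luminescence from split beta-galactosidase complementation, Galacton Star/Emerald II substrate · Measure – beta-arrestin recruitment to APJ as agonist activity, luminescent signal · Benchmarks – DMSO vs Apelin-13 10 nM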
CXCR6 inh = CXCR6 receptor inhibitors, primary screen, cell-based, beta-arrestin, luminescence, CHO-K1 PathHunter, 1536-well; C-X-C chemokine receptor type 6 (Homo sapiens), O00574; inhibition, % at 20 µM; 0.36% of 360,000 active; in the data active means inhibition above about 34%, passing the limit was not always enough;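 further: antagonist mode with CXCL16 agonist at 10 nM final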
Target sequence (O00574 whole entry, looked up): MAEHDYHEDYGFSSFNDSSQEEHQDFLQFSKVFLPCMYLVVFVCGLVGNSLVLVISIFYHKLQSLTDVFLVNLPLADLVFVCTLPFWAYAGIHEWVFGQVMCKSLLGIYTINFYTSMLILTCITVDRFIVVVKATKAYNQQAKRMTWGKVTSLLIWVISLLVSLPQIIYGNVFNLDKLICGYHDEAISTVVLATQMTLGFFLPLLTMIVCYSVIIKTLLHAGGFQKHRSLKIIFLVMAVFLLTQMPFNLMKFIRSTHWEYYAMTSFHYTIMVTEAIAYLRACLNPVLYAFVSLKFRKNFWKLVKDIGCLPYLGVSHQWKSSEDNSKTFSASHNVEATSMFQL
EBI2 block = EBI2 receptor antagonists, beta-arrestin recruitment, primary screen, cell-based, luminescence, 7a,25-OHC stimulation, uHTS; G-protein coupled receptor 183 (Homo sapiens), P32249; 7a,25-OHC stimulated; inhibition, % at 5 µM; 0.81% of 360,000 active; AID 651636, 2012; in the data active means inhibition above about 38%;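 further: enzyme fragment complementation signal reports receptor beta-arrestin coupling in cells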
CCR6 antag = CCR6 receptor antagonists, primary screen, cell-based, CHO-K1, luminescence, beta-arrestin, uHTS | inhibition, % at 20 µM | AID 493098, 2011 | 0.49% of 340,000 active | C-C chemokine receptor type 6 (Homo sapiens), P51684 | CHO-K1 CCR6 PathHunter beta-arrestin, CCL20-stimulated;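 active means compounds whose inhibition of the agonist-driven luminescence signal at 20 µM reaches about 50%, limit read from the data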;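 further: cells stimulated with CCL20 at 14 nM final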
APJ antagonist = antagonists of human apelin receptor APJ, primary screen, CHO-K1 cells, beta-arrestin complementation, luminescence | AID 2521, 2010 | 0.32% of 330,000 active | P35414 | inhibition, % at 20 µM;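 active means inhibition above about 40% at 20 µM, limit read from the data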;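 further: cells challenged with 10 nM apelin-13 agonist together with compound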
APJ ag confirm = agonists of human apelin receptor APJ, confirmation, cell-based, single concentration, CHO-K1, beta-arrestin, luminescence; shares compounds with APJ ag; CHO-K1 APJ PathHunter beta-arrestin; activation, % at 20 µM; 10% of 310 active; AID 2764, 2010;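 active means activation above 40%, taking the highest of four retests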
Hits are given with their value; – = inactive; · = no result given.

SMILES	APJ ag	CXCR6 inh	EBI2 block	CCR6 antag	APJ antagonist	APJ ag confirm
CN(c1ccccc1)S(=O)(=O)c1cccc(C(=O)NCCc2c[nH]c3ccccc23)c1	–	–	48	–	–	·
COc1ccccc1-c1ccc2c(c1)C(C)(Cc1cccc(C#N)c1)C(=O)N2 (stereo unspecified)	·	–	–	·	·	·
CC1C(c2ccccc2)N(C)C(c2ccccc2)C(C)C1(O)C#Cc1ccccc1 (stereo unspecified)	–	–	–	50	–	·
C#CCNC(=O)C[C@@H]1C[C@@]2(C(=O)OCC)CCCC=C2N(CCC2=CCCCC2)C1=O	·	·	–	·	·	·
Clc1cccc(Cc2c(C3CCCCC3)nc3c4ccccc4ccn23)c1	·	–	–	·	·	·
N=c1n(CC(=O)c2cccs2)c2ccccc2n1Cc1ccccc1	28	–	–	–	–	–
COC(=O)[C@]12CCCCC=C1N(Cc1cccc3ccccc13)C(=O)[C@H](CC(=O)N1CCSCC1)C2	·	–	–	·	·	·
C=CCn1cccc(/C=C/C(=O)c2ccc(C(C)(C)C)cc2)c1=S	·	–	44	–	·	·
COc1ccc(-c2csc(NC(=S)NC(=O)c3ccccc3)n2)cc1Br	–	–	–	–	–	·
CCOc1cc2[nH]c(=S)n(CCN3CCCCC3CC)c(=O)c2cc1OCC (stereo unspecified)	78	–	–	–	–	–
O=c1[nH]c(=O)n(C2OC(CO)C(O)C2O)c2c1CCCC2 (stereo unspecified)	·	–	–	·	·	·
COc1cc2c(cc1NC(=O)c1cccc([N+](=O)[O-])c1)oc1ccccc12	42	–	–	–	–	53
CN(C)S(=O)(=O)c1ccc(-c2csc(N/N=C/c3ccco3)n2)cc1	24	–	–	–	–	44
COC1(OC)N=C(N)C2(C#N)C(c3ccc(F)cc3)C12C#N (stereo unspecified)	–	–	–	–	–	·
CCOC(=O)C1CCN(c2nc3ccccc3nc2C(C#N)C(=O)OCCOC)CC1 (stereo unspecified)	–	–	–	–	–	·
CCOC1=C2CN(S(=O)(=O)c3ccc(C)cc3)[C@H](c3ccccc3)C[C@@H]2N(S(=O)(=O)c2ccc(Br)cc2)[C@H](c2ccccc2)C1	·	–	–	·	·	·
COc1cc(OC)cc(C(=O)N2CCN(C(=O)c3cccc(F)c3)CC2)c1	–	–	–	–	–	·
CC1CCCC(NC(=O)CSc2nnc(-c3cccnc3)o2)C1C (stereo unspecified)	·	–	–	·	·	·
Cn1c(N2CCOCC2)c(/C=N/OC(=O)c2ccc(F)cc2)c2ccccc21	17	–	–	–	–	–
CC1=NNC(=O)/C1=C\c1cn(-c2ccccc2)nc1-c1ccccc1	·	–	63	–	·	·
O=C(NCCc1cn2ccccc2n1)c1cc(COc2ccc3ncccc3c2)on1	31	–	–	–	–	–
CCN1C(=O)N[C@@H](c2cccs2)C(C(C)=O)=C1C	–	–	–	–	–	·
COC(=O)C1(Cc2cc(-c3ccccc3)no2)CCN(C(=O)OC(C)(C)C)CC1	–	–	–	–	–	·
O=C(Nc1ccc(NC(=O)c2ccc([N+](=O)[O-])cc2[N+](=O)[O-])cc1)c1ccco1	11	–	–	–	–	–
O=C(NCc1ccccc1)C12CC3CC(CC(Br)(C3)C1)C2	–	–	–	–	–	·
SMILES	APJ ag	CXCR6 inh	EBI2 block	CCR6 antag	APJ antagonist	APJ ag confirm
Cc1ccc(C2C(C#N)=C(N)Oc3nc(-c4ccccc4)[nH]c32)o1 (stereo unspecified)	30	–	–	–	–	–
CCC(C)C(=O)N1c2ccccc2C(=C2SC(C(=O)OC)=C(C(=O)OC)S2)C(=S)C1(C)C (stereo unspecified)	–	–	52	–	–	·
CC1=C(c2ccc(F)cc2)[N+](=O)C(C)(C)N1[O-]	–	–	–	–	–	·
COc1ccc(S(=O)(=O)NC2CC2)cc1-n1cnnn1	14	–	–	–	–	–
CCOC(=O)c1c(C)[nH]c(C(=O)OCc2ccccc2F)c1C	–	–	–	–	–	·
O=C(C1CC1)N1CCN(C(c2ccccc2)c2ccccc2)CC1	–	–	–	–	–	·
COc1cc(/C=C(/C#N)c2nc3ccccc3[nH]2)ccc1OCC(=O)Nc1ccccc1C(C)C	29	–	–	–	–	–
Clc1ccc(CSc2nccn2Cc2ccccc2)cc1	–	–	77	–	–	·
CCN1C(c2ccccc2)=C(c2ccccc2)S/C1=C/C=C1\SC(=S)N(C)C1=O	·	–	–	–	·	·
CC[n+]1c(/C=C/N(C)c2ccccc2)n(-c2ccccc2)c2ccc(-c3nc4ccccc4s3)cc21	26	–	–	–	–	–
O=C(CSc1nnc(-c2ccc(Cl)cc2)n1-c1ccc(Cl)cc1)N/N=C/c1ccco1	18	–	–	–	–	–
CC(C)(C)OC(=O)NCCCCCNC(=O)c1nc[nH]c1C(=O)NCc1ccc(CNC(=O)OC(C)(C)C)cc1	12	–	–	–	–	–
Cn1c(-c2c(N)n(CCCc3ccccc3)c3nc4ccccc4nc23)nc2ccccc21	·	–	–	–	·	·
NC(=O)c1ccsc1NC(=O)COC(=O)/C=C/c1ccc([N+](=O)[O-])cc1	–	–	–	–	–	·
NNC(=O)c1nn(-c2ccc(Cl)cc2)cc1O	–	–	–	–	–	·
CCN(CC)C(=O)c1cccc(-c2csc(C(O)c3ccc(F)c(OC)c3)n2)c1 (stereo unspecified)	·	–	–	·	·	·
COc1ccc(S(=O)(=O)N2CCN(Cc3cc(=O)n4ccccc4n3)CC2)cc1	–	–	–	–	–	·
COc1ccc(NC(=O)C[C@H]2C(=O)N(c3ccc(Br)cc3)C[C@@H]2c2ccc(OC)cc2)cc1	·	–	–	·	·	·
O=C(O)c1ccccc1NS(=O)(=O)c1cccc(C(F)(F)F)c1	–	–	–	–	–	·
CCOC(=O)N1CCN(C(=O)c2ccc(OC)cc2)CC1	–	–	–	–	–	·
CCN(CC)S(=O)(=O)c1ccc(OCC(=O)NC(=O)Cc2ccccc2)c([N+](=O)[O-])c1	12	–	–	–	–	–
O=C(Nc1nnc(C2CC2)s1)c1cc([N+](=O)[O-])ccc1N1CCCCC1	–	–	–	72.3	–	·
O=C(O)c1cccc(N/N=C(\N=Nc2ccccc2)c2ccccc2)c1	–	–	–	–	–	·
N/C(Cc1ccc(Cl)c(Cl)c1)=N\OC(=O)c1ccc(Br)o1	21	–	–	–	–	–
Cc1cc(C)c2c(c1)/C(=C/C(=O)c1ccc(Br)s1)C(=O)N2	–	–	74	–	–	·

Bioassay records (PubChem)
